Results pooled from the literature.

Compound | system | setting | measurement | value
OCc1nc2ccc(NCc3ccc(C(F)(F)F)cc3)cc2[nH]1 | male BALB/c mouse, plasma | oral, 10 mg/kg | AUC(0-inf) | 2730 ng·h/mL
NCc1cc2c(cc1F)C(=O)N(C1CCC(=O)NC1=O)C2 (centres unmarked) | male CD-1 mouse, plasma | oral, 10 mg/kg | AUC(0-inf) | 262 ng·h/mL
OCc1ccc(-c2nn(Cc3ccccc3)c3ccccc23)o1 | male CD-1 mouse, plasma | oral, 10 mg/kg | AUC(0-t) | 218 ng·h/mL
COc1cccc2c(N3CCC(CCP(=O)(O)O)CC3)ncnc12 | female C57BL/6 mouse, serum | subcutaneous, 50 mg/kg | AUC(0-inf) | 18300 ng·h/mL
CC(C)[C@@H](CS(=O)(=O)C(C)C)N1C(=O)[C@@](C)(CC(=O)O)C[C@H](c2cccc(Cl)c2)[C@H]1c1ccc(Cl)cc1 | FVB mouse, brain | intravenous, 20 mg/kg, single dose | AUC(0-inf) | 172 ng·h/mL
Cc1ccc(CCC(=O)Nc2nnc(S(N)(=O)=O)s2)cc1 | male BALB/c mouse, plasma | oral, 20 mg/kg | AUC | 12.5 µM·h
CN(C)C(=O)c1cc2cnc(Nc3ccc(-c4ccc5c(=O)cc(N6CCOCC6)oc5c4)cc3)nc2n1C1CCCC1.Cl | BALB/c mouse, plasma | intravenous, 2 mg/kg | AUC(0-inf) | 2790 ng·h/mL
NCc1ccc(-c2nn(Cc3ccccc3)c3ccccc23)o1 | male CD-1 mouse, plasma | intravenous, 5 mg/kg | AUC(0-t) | 1310 ng·h/mL
Cc1nc2ccc(OCc3ccc(C(F)(F)F)cc3)cc2[nH]1 | male BALB/c mouse, plasma | oral, 10 mg/kg | AUC(0-inf) | 13200 ng·h/mL
O=C1CCC(N2Cc3cc(C4CCN(Cc5ccccc5)CC4)ccc3C2=O)C(=O)N1 (centres unmarked) | male CD-1 mouse, plasma | oral, 3 mg/kg | AUC(0-inf) | 603 ng·h/mL
CCOC(=O)c1c(NC(=O)CNC(C)C)sc2c1CCCCC2 | male mouse, plasma | intraperitoneal, 100 mg/kg, single dose | AUC(0-inf) | 19300 ng·h/mL
COCC(=O)N1CCc2[nH]c3c(Cl)c(Cl)ccc3c2[C@@H]1C | C57BL/6 mouse, blood | oral, 20 mg/kg | AUC(0-inf) | 8.24 µM·h
O=C1CCC(N2Cc3cc(CO)c(F)cc3C2=O)C(=O)N1 (centres unmarked) | male CD-1 mouse, plasma | intravenous, 1 mg/kg | AUC(0-inf) | 316 ng·h/mL
CO[C@H]1/C=C/O[C@@]2(C)Oc3c(C)c(O)c4c(c3C2=O)C2=NC3(CCN(CC(C)C)CC3)NC2=C(NC(=O)/C(C)=C\C=C\[C@H](C)[C@H](O)[C@@H](C)[C@@H](O)[C@@H](C)[C@H](OC(C)=O)[C@@H]1C)C4=O | female CD-1 mouse, plasma | intravenous, 5 mg/kg | AUC | 8070 ng·h/mL
